Measurements taken from the array DNA melting data of Ke et al. (doi:10.1101/2024.01.08.574731).

Legend:
[1] = melting temperature; fluorescence melt of hairpins on a sequencing array, two-state fit, raised by 9.35 °C to match UV melts; conditions: sodium 0.088 M
In short: (§1)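 In 50 mM Na-HEPES pH 8.0 containing 25 mM NaCl, hairpins from the library on a sequenced MiSeq flow cell were imaged for Cy3 fluorescence at 2.5 °C steps up to 60 °C, with Cy3 and quencher oligos annealed. After normalisation to pre-quench Cy3 and to control constructs, two-state fits with bootstrapping gave melting temperature and folding enthalpy. Four replicates were combined by inverse-variance weighting, and fitted temperatures were shifted up by 9.35 °C to match UV melts.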

[2] = folding enthalpy; higher = less favourable; fluorescence melt of hairpins on a sequencing array, two-state fit; conditions: sodium 0.088 M
In short: as §1

Sequence | Tm [1] [°C] | folding enthalpy [2] [kcal/mol]
GATCTACCTATAGATC ((((((....)))))) | 40.5 | -35
GATCTACCTGTAGATC ((((((....)))))) | 52.8 | -39.4
GATCTACCTTAGATC ((((((...)))))) | 39.1 | -32
GATCTACGAATAGATC ((((((....)))))) | 36.4 | -24
GATCTACGATAGATC ((((((...)))))) | 35.4 | -19.9
GATCTACGATTAGATC ((((((....)))))) | 34.9 | -27.4
GATCTACGCCTAGATC ((((((....)))))) | 42.6 | -33.8
GATCTACGCTTAGATC ((((((....)))))) | 43.4 | -35.4
GATCTACGGATAGATC ((((((....)))))) | 37.8 | -23.4
GATCTACTAATAGATC ((((((....)))))) | 38.9 | -27.3
GATCTACTATAGATC ((((((...)))))) | 40.5 | -25.1
GATCTACTCGTAGATC ((((((....)))))) | 53.8 | -50.1
GATCTACTCTTAGATC ((((((....)))))) | 41.1 | -29.7
GATCTACTGGTAGATC ((((((....)))))) | 52.8 | -43.6
GATCTACTTATAGATC ((((((....)))))) | 43 | -29.4
GATCTACTTGTAGATC ((((((....)))))) | 56.2 | -41.1
GATCTACTTTTAGATC ((((((....)))))) | 39.8 | -33.1
GATCTAGAATAGATC ((((((...)))))) | 49.9 | -37.4
GATCTAGACCTAGATC ((((((....)))))) | 47.2 | -32.8
GATCTAGACTTAGATC ((((((....)))))) | 47 | -39.3

Sequence | Tm [1] [°C] | folding enthalpy [2] [kcal/mol]
GATCTAGAGGTAGATC ((((((....)))))) | 35.1 | -24.4
GATCTAGATGTAGATC ((((((....)))))) | 39.8 | -27.9
GATCTAGATTAGATC ((((((...)))))) | 36.2 | -26.3
GATCTAGCAATAGATC ((((((....)))))) | 47.6 | -39.6
GATCTAGCATTAGATC ((((((....)))))) | 47.6 | -43.5
GATCTAGCCCTAGATC ((((((....)))))) | 45.6 | -37
GATCTAGCGTAGATC ((((((...)))))) | 37.7 | -29.1
GATCTAGCGTTAGATC ((((((....)))))) | 39.7 | -31.1
GATCTAGCTCTAGATC ((((((....)))))) | 45.2 | -33.1
GATCTAGGAAACTAGACC (.(((((....))))).) | 29.3 | -14.8
GATCTAGGAAACTAGGTC ((.((((....)))).)) | 38.6 | -34.3
GATCTAGGAGTAGATC ((((((....)))))) | 40.4 | -30.2
GATCTAGGCATAGATC ((((((....)))))) | 48.8 | -36.9
GATCTAGGCTTAGATC ((((((....)))))) | 46.6 | -38.4
GATCTAGTACTAGATC ((((((....)))))) | 48.7 | -51.4
GATCTAGTATTAGATC ((((((....)))))) | 47.1 | -37.5
GATCTAGTTATAGATC ((((((....)))))) | 48.9 | -33.8
GATCTAGTTTTAGATC ((((((....)))))) | 42.3 | -32.3
GATCTATAATAGATC ((((((...)))))) | 38.3 | -21.8
GATCTATCATAGATC ((((((...)))))) | 40.1 | -28
